Common to all, as to details: in vivo
The test system of one data set is Heart. Description: Biodistribution in heart of athymic nu/nu mouse bearing human alphavbeta6 expressing DX3purobeta6 cells at 15 to 30 uCi, iv after 1 hr. The data set is classed as ADME, organism-based. The method in brief: (§1)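 Male athymic nu/nu mice carried s.c. xenografts on opposite shoulder flanks: 3 × 10^6 DX3puro or DX3puroβ6 cells in serum-free DMEM, integrin expression checked by flow cytometry beforehand, used 2-5 weeks later. [18F]-peptide (approx. 15-30 μCi) in isotonic solution given i.v. via tail-vein catheter under 3% isoflurane. 1 h conscious uptake, then sacrificed and dissected (n = 3 per tracer). Organs γ-counted, decay-corrected, reported as % ID/g.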

The next data set relates to Lung. Put plainly: Biodistribution in lung of athymic nu/nu mouse bearing human alphavbeta6 expressing DX3purobeta6 cells at 15 to 30 uCi, iv after 1 hr. It is filed as ADME, organism-based. The method in brief:
as §1

The next data set relates to Spleen. Put plainly: Biodistribution in spleen of athymic nu/nu mouse bearing human alphavbeta6 expressing DX3purobeta6 cells at 15 to 30 uCi, iv after 1 hr. The data set is classed as ADME, organism-based. The method in brief: as §1
Another data set has as its system Brain. Put plainly: Biodistribution in brain of athymic nu/nu mouse bearing human alphavbeta6 expressing DX3purobeta6 cells at 15 to 30 uCi, iv after 1 hr. The data set is classed as ADME, organism-based. The method in brief: as §1
The next data set relates to Muscle tissue. Put plainly: Biodistribution in muscle of athymic nu/nu mouse bearing human alphavbeta6 expressing DX3purobeta6 cells at 15 to 30 uCi, iv after 1 hr. It is filed as ADME, organism-based. The method in brief: as §1
In the next data set the test system is Bone. Put plainly: Biodistribution in bone of athymic nu/nu mouse bearing human alphavbeta6 expressing DX3purobeta6 cells at 15 to 30 uCi, iv after 1 hr. It is filed as ADME, organism-based, Bone element. The method in brief: as §1
In the next data set the test system is Kidney. Description: Biodistribution in kidney of athymic nu/nu mouse bearing human alphavbeta6 expressing DX3purobeta6 cells at 15 to 30 uCi, iv after 1 hr. The data set is classed as ADME, organism-based. The method in brief: as §1
A short description of data set [1]: Biodistribution in urine of athymic nu/nu mouse bearing human alphavbeta6 expressing DX3purobeta6 cells at 15 to 30 uCi, iv after 1 hr. The data set is classed as ADME, organism-based. The method in brief: as §1
The subject of the next data set is Urinary bladder. Put plainly: Biodistribution in bladder of athymic nu/nu mouse bearing human alphavbeta6 expressing DX3purobeta6 cells at 15 to 30 uCi, iv after 1 hr. It is filed as ADME, organism-based. The method in brief: as §1
A further data set has as its system Liver. Description: Biodistribution in liver of athymic nu/nu mouse bearing human alphavbeta6 expressing DX3purobeta6 cells at 15 to 30 uCi, iv after 1 hr. The data set is classed as ADME, organism-based. The method in brief: as §1
A short description of data set [2]: Biodistribution in gall bladder of athymic nu/nu mouse bearing human alphavbeta6 expressing DX3purobeta6 cells at 15 to 30 uCi, iv after 1 hr. It is filed as ADME, organism-based. The method in brief: as §1
A further data set has as its system Blood. Description: Biodistribution in blood of athymic nu/nu mouse bearing human alphavbeta6 expressing DX3purobeta6 cells at 15 to 30 uCi, iv after 1 hr. It is filed as ADME, organism-based. The method in brief: as §1
The next data set relates to Pancreas. Put plainly: Biodistribution in pancreas of athymic nu/nu mouse bearing human alphavbeta6 expressing DX3purobeta6 cells at 15 to 30 uCi, iv after 1 hr. It is filed as ADME, organism-based. The method in brief:
as §1

The test system of another data set is Stomach. Description: Biodistribution in stomach of athymic nu/nu mouse bearing human alphavbeta6 expressing DX3purobeta6 cells at 15 to 30 uCi, iv after 1 hr. It is filed as ADME, organism-based. The method in brief:
as §1

Data set [3] can be described thus: Biodistribution in human alphavbeta6 expressing DX3purobeta6 cells bearing athymic nu/nu mouse at 15 to 30 uCi, iv after 1 hr. It is filed as ADME, organism-based. The method in brief: as §1
Data set [4] is described as follows: Biodistribution in human alphavbeta6 deficient DX3puro cells bearing athymic nu/nu mouse at 15 to 30 uCi, iv after 1 hr. The data set is classed as ADME, organism-based. The method in brief: as §1
Data set [5] can be described thus: Biodistribution ratio of human alphavbeta6 expressing DX3purobeta6 cells to human alphavbeta6 deficient DX3puro cells bearing athymic nu/nu mouse at 15 to 30 uCi, iv after 1 hr. The data set is classed as ADME, organism-based. The method in brief:
(§2)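 Tumour ratios were taken from 1 h biodistribution in male nu/nu mice bearing DX3puro and DX3puroβ6 s.c. shoulder xenografts (3 × 10^6 cells). Dosing was approx. 15-30 μCi [18F]-peptide i.v. by tail-vein catheter under isoflurane, with conscious uptake. Tissues were γ-counted as decay-corrected % ID/g (n = 3 per tracer), and the ratio was formed from these values.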

The nature of data set [6]: Biodistribution ratio of human alphavbeta6 expressing DX3purobeta6 cells bearing athymic nu/nu mouse to blood of athymic nu/nu mouse bearing human alphavbeta6 expressing DX3purobeta6 cells at 15 to 30 uCi, iv after 1 hr. The data set is classed as ADME, organism-based. The method in brief:
as §2

Turning to `CC(C)C[C@H](NC(=O)[C@H](CC(=O)O)NC(=O)CNC(=O)[C@H](CCCNC(=N)N)NC(=O)[C@H](CC(C)C)NC(=O)[C@H](CC(N)=O)NC(=O)[C@@H]1CCCN1C(=O)[C@@H](NC(=O)[C@H](C)NC(=O)[C@H](CC(N)=O)NC(=O)CCn1cc(CCC[18F])nn1)C(C)C)C(=O)N[C@@H](CCC(N)=O)C(=O)N[C@H](C(=O)N[C@@H](CC(C)C)C(=O)N[C@@H](C)C(=O)N[C@@H](CCC(N)=O)C(=O)N[C@@H](CCCCN)C(=O)N[C@H](C(=O)N[C@@H](C)C(=O)N[C@@H](CCCNC(=N)N)C(=O)N[C@H](C(N)=O)[C@@H](C)O)C(C)C)C(C)C`, the Drug uptake with Heart turned out to be 0.47 % ID/g; in the data set on Lung, 1.83 % ID/g; with Spleen it was 0.13 % ID/g; with Brain it was 0.05 % ID/g; in the data set on Muscle tissue, 1.01 % ID/g; in the data set on Bone, 0.39 % ID/g. Moreover, the Drug uptake in the data set on Kidney is given as 9.5 % ID/g; in [1], 501 % ID/g; in the data set on Urinary bladder it was 6.24 % ID/g; with Liver, 1.12 % ID/g; in data set [2] it was 4.72 % ID/g; in the data set on Blood, 0.43 % ID/g. For the same compound, the Drug uptake in the data set on Pancreas stood at 0.3 % ID/g; in the data set on Stomach, 0.97 % ID/g; in data set [3] it was 1.01 % ID/g; in data set [4] it was 0.31 % ID/g. The Ratio is recorded as 3.3 in data set [5] and 2.3 in [6].

For `CC(C)C[C@H](NC(=O)[C@H](CC(=O)O)NC(=O)CNC(=O)[C@H](CCCNC(=N)N)NC(=O)[C@H](CC(C)C)NC(=O)[C@H](CC(N)=O)NC(=O)[C@@H]1CCCN1C(=O)[C@@H](NC(=O)[C@H](C)NC(=O)[C@H](CC(N)=O)NC(=O)C(C)[18F])C(C)C)C(=O)N[C@@H](CCC(N)=O)C(=O)N[C@H](C(=O)N[C@@H](CC(C)C)C(=O)N[C@@H](C)C(=O)N[C@@H](CCC(N)=O)C(=O)N[C@@H](CCCCN)C(=O)N[C@H](C(=O)N[C@@H](C)C(=O)N[C@@H](CCCNC(=N)N)C(=O)N[C@H](C(N)=O)[C@@H](C)O)C(C)C)C(C)C` (stereo partly drawn), the Drug uptake with Heart is given as 0.62 % ID/g; in the data set with Lung it was 2.06 % ID/g; in the data set with Spleen it was 0.32 % ID/g; in the data set with Brain, 0.28 % ID/g; with Muscle tissue, 0.82 % ID/g; in the data set with Bone, 0.38 % ID/g. Besides, the Drug uptake amounted to 4.87 % ID/g with Kidney; 311 % ID/g in data set [1]; 5.3 % ID/g in the data set with Urinary bladder; 0.51 % ID/g in the data set with Liver; 2.13 % ID/g in [2]; 0.64 % ID/g with Blood. In addition, the Drug uptake in the data set with Pancreas came to 0.39 % ID/g; in the data set with Stomach, 3.61 % ID/g; in data set [3] it was 1.18 % ID/g; in [4] it was 0.61 % ID/g. Moreover, the results for the Ratio in [5] and in [6] were 1.9 and 1.8, respectively.

For `CC(C)C[C@H](NC(=O)[C@H](CC(=O)O)NC(=O)CNC(=O)[C@H](CCCNC(=N)N)NC(=O)[C@H](CC(C)C)NC(=O)[C@H](CC(N)=O)NC(=O)[C@@H]1CCCN1C(=O)[C@@H](NC(=O)[C@H](C)NC(=O)[C@H](CC(N)=O)NC(=O)c1ccc([18F])cc1)C(C)C)C(=O)N[C@@H](CCC(N)=O)C(=O)N[C@H](C(=O)N[C@@H](CC(C)C)C(=O)N[C@@H](C)C(=O)N[C@@H](CCC(N)=O)C(=O)N[C@@H](CCCCN)C(=O)N[C@H](C(=O)N[C@@H](C)C(=O)N[C@@H](CCCNC(=N)N)C(=O)N[C@H](C(N)=O)[C@@H](C)O)C(C)C)C(C)C` [[18F]-FBA-A20FMDV2], the Drug uptake with Heart amounted to 0.31 % ID/g; with Lung, 1.39 % ID/g; in the data set with Spleen it was 0.07 % ID/g; in the data set with Brain, 0.02 % ID/g; in the data set with Muscle tissue, 0.56 % ID/g; with Bone, 0.29 % ID/g. For the same compound, the Drug uptake in the data set on Kidney was determined as 3.56 % ID/g; in the data set on Urinary bladder it was 8.25 % ID/g; in the data set with Liver it was 0.63 % ID/g; in data set [2], 15.05 % ID/g; in the data set on Blood, 0.27 % ID/g; in the data set with Pancreas it was 0.23 % ID/g. In addition, the Drug uptake with Stomach amounted to 1.33 % ID/g; in data set [3] it was 0.66 % ID/g; in data set [4], 0.21 % ID/g. For the same compound, the Ratio was 3.1 in [5] and 2.5 in data set [6].

The values are drawn from ChEMBL document CHEMBL1140108, “In vivo positron emission tomography (PET) imaging with an alphavbeta6 specific peptide radiolabeled using 18F-"click" chemistry: evaluation and comparison with the corresponding 4-[18F]fluorobenzoyl- and 2-[18F]fluoropropionyl-peptides” (J Med Chem, 2008).
